# Experimental data taken from ChEMBL document CHEMBL1129929, “Analogues of methotrexate in rheumatoid arthritis. 1. Effects of 10-deazaaminopterin analogues on type II collagen-induced arthritis in mice” (J Med Chem, 1997).
# Legend:
# [1] = test system: Mus musculus; test: Tested for antiinflammatory activity on mouse type II collagen arthritis as Paw swelling* of all animals in each group on day 23 at intraperitoneal dose of 15 mg/kg; assay type: functional
# Method in brief: (§1)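 DBA/1 mice immunized with bovine type II collagen (Courtenay method, modified), antigen booster at day 21. Compounds given ip from 2 days before the first collagen challenge, then every 2 days. Hind paw dimensions (mm) measured for both limbs of all animals, expressed as mean ± SD. Eight mice per dose; untreated controls pooled from four experiments (48 animals).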
# [2] = test system: Mus musculus; test: Incidence of disease(mouse type II collagen arthritis) was scored as the percentage of animals within each experimental group that exhibited joint or limb inflammation on day 23 at intraperitoneal dose of 15 mg/kg; assay type: functional
# Method in brief: (§2)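 DBA/1 mice were immunized with bovine type II collagen (modified Courtenay method), with a collagen booster on day 21. Compounds were given ip starting 2 days before the first collagen challenge and every 2 days thereafter. Incidence was the percentage of animals per group with joint or limb inflammation, scored on days 23, 30, 37 and 44.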
# [3] = test system: Mus musculus; test: Incidence of disease(mouse type II collagen arthritis) was scored as the percentage of animals within each experimental group that exhibited joint or limb inflammation on day 44 at intraperitoneal of dose 9 mg/kg; assay type: functional; method in brief: as §2
# [4] = test system: Mus musculus; test: Incidence of disease(mouse type II collagen arthritis) was scored as the percentage of animals within each experimental group that exhibited joint or limb inflammation on day 30 at intraperitoneal of dose 9 mg/kg; assay type: functional; method in brief: as §2
# [5] = test system: Mus musculus; test: Incidence of disease(mouse type II collagen arthritis) was scored as the percentage of animals within each experimental group that exhibited joint or limb inflammation on day 44 at intraperitoneal of dose 12 mg/kg; assay type: functional; method in brief: as §2
# [6] = test system: Mus musculus; test: Tested for antiinflammatory activity on mouse type II collagen arthritis as Paw swelling* of all animals in each group on day 44 at intraperitoneal dose of 12 mg/kg; assay type: functional; method in brief: as §1
# [7] = test system: Mus musculus; test: Tested for antiinflammatory activity on mouse type II collagen arthritis as Paw swelling* of all animals in each group on day 30 at intraperitoneal dose of 12 mg/kg; assay type: functional; method in brief: as §1
# [8] = test system: Mus musculus; test: Incidence of disease(mouse type II collagen arthritis) was scored as the percentage of animals within each experimental group that exhibited joint or limb inflammation on day 37 at intraperitoneal of dose 9 mg/kg; assay type: functional; method in brief: as §2
# [9] = Concentration required to inhibit the growth of chang liver cells; assay type: functional; conditions: Homo sapiens
# [10] = test system: Mus musculus; test: Tested for antiinflammatory activity on mouse type II collagen arthritis as Paw swelling* of all animals in each group on day 37 at intraperitoneal dose of 15 mg/kg; assay type: functional; method in brief: as §1
# [11] = test system: Mus musculus; test: Incidence of disease(mouse type II collagen arthritis) was scored as the percentage of animals within each experimental group that exhibited joint or limb inflammation on day 30 at intraperitoneal of dose 12 mg/kg; assay type: functional; method in brief: as §2
# [12] = test system: Mus musculus; test: Incidence of disease(mouse type II collagen arthritis) was scored as the percentage of animals within each experimental group that exhibited joint or limb inflammation on day 30 at intraperitoneal of dose 15 mg/kg; assay type: functional; method in brief: as §2
# [13] = test system: Mus musculus; test: Tested for antiinflammatory activity on mouse type II collagen arthritis as Paw swelling* of all animals in each group on day 37 at intraperitoneal dose of 9 mg/kg; assay type: functional; method in brief: as §1
# [14] = test system: Mus musculus; test: Tested for antiinflammatory activity on mouse type II collagen arthritis as Paw swelling* of all animals in each group on day 44 at intraperitoneal dose of 15 mg/kg; assay type: functional; method in brief: as §1
# [15] = test system: L1210; test: Concentration required to inhibit the growth of L1210 cells; assay type: functional, cell-based; conditions: Mus musculus
# [16] = test system: Mus musculus; test: Tested for antiinflammatory activity on mouse type II collagen arthritis as Paw swelling* of all animals in each group on day 23 at intraperitoneal dose of 9 mg/kg; assay type: functional; method in brief: as §1
# [17] = test system: Mus musculus; test: Tested for antiinflammatory activity on mouse type II collagen arthritis as Paw swelling* of all animals in each group on day 23 at intraperitoneal dose of 12 mg/kg; assay type: functional; method in brief: as §1
# [18] = test system: Mus musculus; test: Incidence of disease(mouse type II collagen arthritis) was scored as the percentage of animals within each experimental group that exhibited joint or limb inflammation on day 23 at intraperitoneal dose of 12 mg/kg; assay type: functional; method in brief: as §2
# [19] = test system: Mus musculus; test: Incidence of disease(mouse type II collagen arthritis) was scored as the percentage of animals within each experimental group that exhibited joint or limb inflammation on day 37 at intraperitoneal of dose 12 mg/kg; assay type: functional; method in brief: as §2
# [20] = test system: Mus musculus; test: Incidence of disease(mouse type II collagen arthritis) was scored as the percentage of animals within each experimental group that exhibited joint or limb inflammation on day 44 at intraperitoneal of dose 15 mg/kg; assay type: functional; method in brief: as §2
# [21] = test system: Mus musculus; test: Tested for antiinflammatory activity on mouse type II collagen arthritis as Paw swelling* of all animals in each group on day 30 at intraperitoneal dose of 9 mg/kg; assay type: functional; method in brief: as §1
# [22] = test system: Mus musculus; test: Incidence of disease(mouse type II collagen arthritis) was scored as the percentage of animals within each experimental group that exhibited joint or limb inflammation on day 23 at intraperitoneal dose of 9 mg/kg; assay type: functional; method in brief: as §2
# [23] = test system: Mus musculus; test: Tested for antiinflammatory activity on mouse type II collagen arthritis as Paw swelling* of all animals in each group on day 44 at intraperitoneal dose of 9 mg/kg; assay type: functional; method in brief: as §1
# [24] = test system: Mus musculus; test: Tested for antiinflammatory activity on mouse type II collagen arthritis as Paw swelling* of all animals in each group on day 37 at intraperitoneal dose of 12 mg/kg; assay type: functional; method in brief: as §1
# [25] = test system: Mus musculus; test: Tested for antiinflammatory activity on mouse type II collagen arthritis as Paw swelling* of all animals in each group on day 30 at intraperitoneal dose of 15 mg/kg; assay type: functional; method in brief: as §1
# [26] = test system: Mus musculus; test: Incidence of disease(mouse type II collagen arthritis) was scored as the percentage of animals within each experimental group that exhibited joint or limb inflammation on day 37 at intraperitoneal of dose 15 mg/kg; assay type: functional; method in brief: as §2
# [27] = test system: Mus musculus; test: Incidence of disease(mouse type II collagen arthritis) was scored as the percentage of animals within each experimental group that exhibited joint or limb inflammation on day 30 at intraperitoneal of dose 12 mg/kg (1 animal died); assay type: functional
# Method in brief: (§3)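 DBA/1 mice immunised with bovine type II collagen, booster at day 21 (modified Courtenay model). Compound given intraperitoneally from 2 days before the first collagen challenge, then every 2 days. Incidence is the percentage of animals per group showing joint or limb inflammation, scored visually on days 23, 30, 37 and 44.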
# [28] = test system: Mus musculus; test: Incidence of disease(mouse type II collagen arthritis) was scored as the percentage of animals within each experimental group that exhibited joint or limb inflammation on day 44 at intraperitoneal of dose 12 mg/kg; d means 3 animals died; assay type: functional, organism-based; set-up: dose 12 mg/kg; conditions: at 12 mg/kg; method in brief: as §2
# [29] = test system: Mus musculus; test: Incidence of disease(mouse type II collagen arthritis) was scored as the percentage of animals within each experimental group that exhibited joint or limb inflammation on day 37 at intraperitoneal of dose 12 mg/kg (1 animal died); assay type: functional; method in brief: as §3
# [30] = test system: Mus musculus; test: Tested for antiinflammatory activity on mouse type II collagen arthritis as Paw swelling* of all animals in each group on day 44 at intraperitoneal dose of 12 mg/kg; d means 3 animals died; assay type: functional, organism-based; set-up: dose 12 mg/kg; method in brief: as §1
# [31] = test system: Mus musculus; test: Incidence of disease(mouse type II collagen arthritis) was scored as the percentage of animals within each experimental group that exhibited joint or limb inflammation on day 23 at intraperitoneal dose of 12 mg/kg (1 animal died); assay type: functional; method in brief: as §3
structure (smiles),measurement,setting,value
Nc1nc(N)c2nc(CCc3ccc(C(=O)N[C@@H](CCC(=O)O)C(=O)O)cc3)cnc2n1,Paw swelling,[1],2.2 mm
same,Animals,[2],0%
same,Animals,[3],50%
same,Animals,[4],38%
same,Animals,[5],62%
same,Paw swelling,[6],2.33 mm
same,Paw swelling,[7],2.36 mm
same,Animals,[8],38%
same,IC50,[9],98 nM
same,Paw swelling,[10],2.29 mm
same,Animals,[11],50%
same,Animals,[12],38%
same,Paw swelling,[13],2.28 mm
same,Paw swelling,[14],2.3 mm
same,IC50,[15],3.7 nM
same,Paw swelling,[16],2.19 mm
same,Paw swelling,[17],2.21 mm
same,Animals,[18],12%
same,Animals,[19],50%
same,Animals,[20],38%
same,Paw swelling,[21],2.32 mm
same,Animals,[22],25%
same,Paw swelling,[23],2.32 mm
same,Paw swelling,[24],2.31 mm
same,Paw swelling,[25],2.31 mm
same,Animals,[26],50%
Nc1nc(N)c2nc(CCc3ccc(C(=O)NC(CCC(=O)O)C(=O)O)nc3)cnc2n1 (centres undefined),Paw swelling,[7],2.11 mm
same,Animals,[27],0%
same,Animals,[28],Three animals died
same,Animals,[29],0%
same,Paw swelling,[30],Three animals died
same,Animals,[31],0%
same,Paw swelling,[17],2.14 mm
same,Paw swelling,[24],2.07 mm
